# Measurements of several laboratories.
# Effect on: cell growth or viability
SMILES,cell line,test,conditions,CC50
C=C1CN(S(=O)(=O)c2ccc(C)cc2)CCCN(CCc2ccccc2)CCCN(S(=O)(=O)c2ccc(C)cc2)C1,HEK-293T,resazurin,72 h,> 50 µM
COc1ccc(NC(=O)N2CCCCN3[C@H](COCCC(=O)O)[C@H](c4ccc(C#Cc5ccccc5)cc4)[C@@H]3C2)cc1,HEK-293T,,,> 40 µM
O=C1O[C@H]2[C@@H]3OC(=O)c4cc(O)c(O)c(O)c4-c4c(O)c(O)c5oc(=O)c6c(c(O)c(O)c7oc(=O)c4c5c76)-c4c(cc(O)c(O)c4O)C(=O)OC[C@H]3OC(O)[C@@H]2OC(=O)c2cc(O)c(O)c(O)c2-c2c1cc(O)c(O)c2O (mixture of isomers),Huh-7,MTT,,> 5000 µM
CCOP(=O)(OCC)[C@@H]1C[C@@H](n2cc(Cn3cnc4c(N)ncnc43)nn2)ON1C (racemic),human T-lymphocyte,,72 h,> 250 µM
Cc1ccc(C(=O)CNc2nc(NS(=O)(=O)c3ccccc3)ncc2-c2nc3ccccc3s2)cc1,BGM,,,0.17 µg/µL
NCCN(C(=O)c1ccc(Cl)cc1Cl)c1ccc(OCc2ccc(Cl)cc2)cc1,Huh-7,MTT,24 h,11.9 µM
CCOP(=O)(OCC)[C@@H]1C[C@@H](n2cc(-c3nccn3C)nn2)ON1C,human T-lymphocyte,,72 h,> 250 µM
O=C(CNc1nc(NS(=O)(=O)c2ccccc2)ncc1-c1nc2ccccc2s1)c1ccc(Cl)cc1,BGM,,,0.22 µg/µL
CO[C@H]1/C=C/O[C@@]2(C)Oc3c(C)c(O)c4c(O)c(c(/C=N/N5CCN(C)CC5)c(O)c4c3C2=O)NC(=O)/C(C)=C\C=C[C@H](C)[C@H](O)[C@@H](C)[C@@H](O)[C@@H](C)[C@H](OC(C)=O)[C@@H]1C,Huh-7,MTT,24 h,304 µM
CCOP(=O)(OCC)[C@@H]1C[C@H](n2cc(-c3cccc(F)c3)nn2)ON1C,human T-lymphocyte,,72 h,> 250 µM
Cc1ccc(S(=O)(=O)Nc2nc(N)c(-c3nc4ccccc4s3)c(-c3ccc(Cl)cc3)n2)cc1,BGM,,,0.19 µg/µL
CCOP(=O)(OCC)[C@@H]1C[C@@H](n2cc(Cn3ccc(NC(C)=O)nc3=O)nn2)ON1C (racemic),human T-lymphocyte,,72 h,> 250 µM
Cc1ccc2c(c1C)NC(=O)[C@]21NN=C(c2ccccc2)S1,Huh-7,MTT,24 h,28.6 µM
CC(C)c1cc(Oc2c(Cl)cc(-n3nc(C#N)c(=O)[nH]c3=O)cc2Cl)n[nH]c1=O,LX-2,ATP luminescence,"48 h, serum-free",> 50 µM
CCOP(=O)(OCC)[C@@H]1C[C@H](n2cc(-c3ccccn3)nn2)ON1C,human T-lymphocyte,,72 h,> 250 µM
CC(C)Cn1c(=O)n(C)c(=O)c2c(-c3cncn3C)n(Cc3cccc4ccccc34)nc21,Huh-7,MTT,24 h,> 200 µM
CCOP(=O)(OCC)[C@@H]1C[C@H](n2cc(-c3ccc(F)cc3F)nn2)ON1C,human T-lymphocyte,,72 h,≥ 250 µM
CC(C)OC(=O)C(C)(C)Oc1ccc(C(=O)c2ccc(Cl)cc2)cc1,LX-2,ATP luminescence,"48 h, serum-free",> 50 µM
C[C@H](NC(=O)OCc1ccccc1)C(=O)Nc1ccc(C2S/C(=N\c3cccc(F)c3)N(Cc3ccco3)C2=O)cc1 (stereo partly drawn),Huh-7,,"72 h, replicon",> 50 µM
O=C(O)/C=C/C=C/c1cccc(Oc2cc(Cl)cc(Cl)c2)c1,Huh-7,MTT,24 h,> 200 µM
CCOP(=O)(OCC)[C@@H]1C[C@H](n2cc(Cn3cc(C)c(=O)[nH]c3=O)nn2)ON1C (racemic),human T-lymphocyte,,72 h,> 250 µM
O[C@@H](c1cc(C(F)(F)F)nc2c(C(F)(F)F)cccc12)[C@H]1CCCCN1,Huh-7,MTT,24 h,15.9 µM
CCOP(=O)(OCC)[C@@H]1C[C@@H](n2cc(C(=O)OC)nn2)ON1C (relative stereo),human T-lymphocyte,,72 h,> 250 µM
Cc1ccc2oc(-c3cc(NC(=O)Cc4ccccc4)ccc3Cl)nc2c1,Huh-7,MTT,24 h,> 400 µM
COc1ccc(NC(=O)N2CCCCN3C[C@H](c4ccc(C#Cc5ccccc5)cc4)[C@@H]3C2)cc1,HEK-293T,,,25 µM
Cc1onc(-c2ccccc2)c1-c1ccc(S(N)(=O)=O)cc1,Huh-7,MTT,24 h,> 200 µM
Nc1nc(NS(=O)(=O)c2ccccc2)nc(-c2ccc(Cl)cc2)c1-c1nc2ccccc2s1,BGM,,,0.23 µg/µL
